# Screening results from PubChem.
# Hits are enriched below; roughly 1.8% of the tested compounds scored in any of these assays.
# MsrA act: activates bovine MsrA enzyme; purified bovine MsrA, absorbance read-out; activation, % at 10.6 µM; actives 0.3% (n = 360,000); in the data active = activation above about 7.5%;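 also: 0% = vehicle and 100% = reference activator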
# MIN6 prolif: induces beta-cell replication in MIN6 cells. MIN6 cells proliferation, ATPlite luminescence, 48 h; cells starved in 0.2% serum; 100% = growth in 10% serum. proliferation, % at 10 µM. actives 0.29% (n = 330,000);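 active = compounds whose signal lies at least 3.5 SD above the mean of all wells on their plate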;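 also: 0% = DMSO-treated cells in low-serum medium and 100% = 10% serum control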
# SKN-1 block: blocks SKN-1 activity in C. elegans; C. elegans VP596 Pgst-4::GFP/RFP ratio, acrylamide-induced, 24 h; inhibition, % at 21.8 µM; actives 0.49% (n = 360,000); AID 624304;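 active = interference check ratio from 0.5 to 1.5 plus GFP to RFP signal ratio inhibition reaching or exceeding a fixed threshold, cut at about 30% in these data, passing the limit was not always enough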
# DAGLB inhibitor: diacylglycerol lipase beta (human) inhibition. HEK293T DAGLB membrane lysate, EnzChek fluorogenic substrate. actives 0.059% (n = 340,000). inhibition, % at 5.17 µM; in the data active = inhibition above about 34%;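 also: 0% = enzyme with vehicle and 100% = wells lacking enzyme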
# Target sequence (Q8NCG7 whole entry, looked up): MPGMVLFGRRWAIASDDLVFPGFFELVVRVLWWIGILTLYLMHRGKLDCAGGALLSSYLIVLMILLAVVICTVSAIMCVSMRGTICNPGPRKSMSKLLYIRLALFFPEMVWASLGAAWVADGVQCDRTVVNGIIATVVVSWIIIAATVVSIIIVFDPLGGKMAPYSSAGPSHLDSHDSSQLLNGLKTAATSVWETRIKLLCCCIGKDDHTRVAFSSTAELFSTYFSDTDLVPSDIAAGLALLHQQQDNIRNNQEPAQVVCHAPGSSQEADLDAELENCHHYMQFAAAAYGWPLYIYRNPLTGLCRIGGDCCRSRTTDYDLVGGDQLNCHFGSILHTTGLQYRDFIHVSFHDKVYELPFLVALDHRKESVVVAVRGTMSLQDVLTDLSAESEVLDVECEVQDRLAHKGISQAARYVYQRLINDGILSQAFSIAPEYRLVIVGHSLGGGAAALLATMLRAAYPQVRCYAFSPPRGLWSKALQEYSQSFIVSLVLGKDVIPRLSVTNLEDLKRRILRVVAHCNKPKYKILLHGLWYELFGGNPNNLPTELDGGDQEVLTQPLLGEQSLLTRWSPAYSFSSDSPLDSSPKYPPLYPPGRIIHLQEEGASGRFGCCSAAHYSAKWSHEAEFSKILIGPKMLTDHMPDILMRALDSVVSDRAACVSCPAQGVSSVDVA
# MT1-MMP act inh: blocks activation of human MT1-MMP; HT1080 RFP-PRO-GFP cells, GFP/RFP ratio fluorescence, overnight; percent of plate control window, DMSO zero; P50281; actives 0.061% (n = 360,000); GFP/RFP ratio change, % at 20 µM;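 active = GFP/RFP ratio change of at least 30% with cell ATP level not reduced by more than half and red fluorescence within 50% of control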
#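 Compound: 20 µM single dose, 1% DMSO / System: HT1080 RFP-PRO-GFP cells / Controls: DMSO and RFP-L50D-GFP cell wells / Read-out basis: GFP/RFP fluorescence ratio / Schedule: overnight compound exposure at 37 °C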
# MsrA inhibitor: bovine MsrA inhibition; purified bovine MsrA, absorbance read-out; actives 0.75% (n = 360,000); inhibition, % at 15.5 µM; in the data active = inhibition above about 4.5%;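 also: 0% = vehicle wells with enzyme and 100% = reference inhibitor wells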
# The depositor's hits bear a star; · = no result given.
SMILES,MsrA act,MIN6 prolif,SKN-1 block,DAGLB inhibitor,MT1-MMP act inh,MsrA inhibitor
COc1ccc(S(=O)(=O)N2CCN(C(=O)COc3ccccc3)CC2)cc1,-5.7,0.9,-12.0,1.1,-0.4,0.2
Nc1[nH]c(C(=O)c2ccccc2)c(-c2ccc(Cl)c(F)c2)c1C(=O)c1c[nH]c2ccccc12,·,·,·,·,·,0.2
c1ccc(-c2csc(-c3ccncc3)n2)cc1,-7.6,0.2,69.8*,0.1,-1.3,1.8
COCCCNC(=O)COc1ccc2oc3c(c2c1)CCCC3,-2.4,-1.2,36.0*,0.7,0.5,2.3
O=C(O)CCc1ccc(-c2ccccc2)n1NC(=O)c1ccco1,-5.0,-1.8,39.2*,0.7,1.9,0.3
CCc1nc(NCC2CCCO2)c(C#N)c2c1COC(C)(C)C2 (stereo not drawn),-2.7,3.9,-13.7,-3.3,-0.9,2.8
COc1ccc2oc(C(F)(F)C(F)F)cc(=O)c2c1,-1.2,-2.6,36.4*,-3.7,4.2,1.6
CCCn1nc2cc(C(=O)NCc3ccc(OC(F)(F)F)cc3)ccc2c1OCC,0.2,-4.2,62.0*,-0.7,6.9,-0.1
O=C(CCN1C(=O)S/C(=C\c2ccc(F)cc2)C1=O)Nc1ccc(C(=O)O)c(O)c1,-13.8,-2.3,16.7,2.9,·,3.6
CCN(CC)CCn1c2c(c(SCC(=O)Nc3nc4ccccc4s3)nc1=O)CCC2,-2.3,7.1,-19.0,-5.8,-2.8,0.0
CC(C)C(=O)c1ccc(O)c(O)c1,-5.8,-2.2,-20.5,1.2,-1.9,1.5
CS(=O)(=O)c1nc(-c2ccc(F)cc2)cc(C(F)(F)F)n1,-7.0,·,-1.6,-9.0,0.3,1.0
c1csc(-c2noc(COc3ccc4c(c3)CCCC4)n2)c1,0.1,-3.3,37.8*,-26.6,-5.3,-0.8
COc1ccc(S(=O)(=O)Nc2ccc(S(=O)(=O)Nc3ccc(F)cc3)cc2)cc1C,-2.8,-2.5,36.1*,-1.7,0.8,1.4
FC(F)(F)c1nc2ccccc2nc1N/N=C\c1ccccc1,-1.6,-0.6,37.3*,18.1,6.7,4.1
c1ccc2sc(-c3ccncc3)nc2c1,-2.5,-1.2,38.6*,-4.0,1.5,-0.3
COc1ccc(CC(=O)Nc2cc(S(=O)(=O)N3CCOCC3)ccc2N2CCOCC2)cc1,0.8,-3.6,36.0*,0.5,-6.9,-1.5
Cc1ccc2c(c1)c(C)c(C)n2CC(O)Cn1nnc2ccccc21 (stereo not drawn),-5.9,-2.3,60.3*,-0.7,4.2,0.2
N/C(=N\OC(=O)/C=C/c1ccccc1)c1ccc(Cl)cc1,-3.3,-0.7,25.4,·,0.9,0.6
CC(C)C(=O)Nc1ccc(S(=O)(=O)Nc2nccc(/C=C/c3ccccc3)n2)cc1,-4.4,0.2,-1.7,3.8,5.1,4.6*
CCC(C)(C)n1nnnc1C(c1ccc2ncccc2c1)N1CCN(Cc2ccc3c(c2)OCO3)CC1 (stereo not drawn),-9.6,-2.3,3.9,1.6,2.6,1.2
CCOC1=C2CN(S(=O)(=O)c3ccccc3)[C@@H](c3ccccc3)C[C@H]2[C@H]2C(=O)N(c3ccccc3)C(=O)[C@H]2C1,·,·,·,·,·,0.4
CCN(C(=O)c1ccco1)c1nc(-c2ccc(OC)cc2)cs1,-6.0,-1.5,45.6*,-13.3,2.8,0.4
O=C1/C(=C/c2ccccc2)SC(=S)N1C1CCS(=O)(=O)C1 (stereo not drawn),3.1,0.1,-0.6,-2.1,2.7,-0.3
COC(=O)c1cc(NC(=O)CC2SC(=Nc3ccccc3)N(CCc3c[nH]c4ccccc34)C2=O)cc(C(=O)OC)c1 (stereo not drawn),-1.3,-6.0,35.6*,0.9,-10.2,0.4
SMILES,MsrA act,MIN6 prolif,SKN-1 block,DAGLB inhibitor,MT1-MMP act inh,MsrA inhibitor
O=C(N[C@H](Cc1ccccc1)C(=O)NCc1ccc(OC(F)(F)F)cc1)[C@H]1O[C@@H](n2ccc(=O)[nH]c2=O)[C@H](O)[C@@H]1O,·,·,·,·,·,3.7
COc1ccc(-c2cc(=O)c3ccccc3[nH]2)cc1,0.7,1.4,12.3,2.2,3.1,0.3
CC(=O)c1ccc(-c2ccc(C(=O)N3CCC(C(N)=O)CC3)o2)cc1,-3.5,5.0,0.4,-2.6,-5.1,7.6*
O=C(/C=C/Nc1ccc(F)cc1F)c1cccs1,-1.1,-4.8,59.9*,-6.6,-6.2,1.6
CCC(=O)OCC(=O)Nc1cc([N+](=O)[O-])ccc1OC,-4.8,-2.1,1.3,3.3,-1.6,1.3
Clc1ccc(-c2nnc(-c3ccccc3)o2)cn1,2.9,·,41.7*,-2.0,-1.5,0.3
CS(=O)(=O)N1N=C(c2cccs2)CC1c1ccccc1O (stereo not drawn),0.1,1.6,41.0*,-3.4,-8.7,0.3
NNc1nc2ccccc2nc1C(F)(F)F,-1.0,1.2,11.3,0.4,3.0,-0.9
Cc1cc(C)nc(NS(=O)(=O)c2ccc(NC(=O)C(C)C)cc2)n1,-1.0,0.0,-1.1,1.8,-0.9,-0.4
C[C@@H]1CN([C@@H](C)CO)C(=O)CCCn2cc(nn2)CO[C@H]1CN(C)C(=O)c1ccncc1,·,·,·,·,·,0.4
O=C(O)c1ccccc1SC1CC(=O)N(c2ccccc2)C1=O (stereo not drawn),-14.7,0.0,-9.7,0.6,-8.1,1.3
O=C(/C=C/c1c(Cl)nc2ccccn12)N1CCN(c2ccccc2F)CC1,-1.5,4.0,10.7,5.1,6.8,1.8
CCn1c(SCC(=O)Nc2ccc(Br)cn2)nnc1C1CC1,-3.8,-1.6,2.4,-1.9,1.6,2.6
Cn1c(Cc2c[nH]c3ccccc23)n[nH]c1=S,-1.5,0.9,44.2*,-0.4,-4.0,-0.7
Cc1[nH]n(-c2ccccc2)c(=O)c1/C=N/c1ccccn1,-4.8,-0.7,51.1*,0.1,1.9,0.8
COc1ccccc1-c1c(C(F)(F)F)oc2cc(OCC(=O)Nc3cc(C)ccc3C)ccc2c1=O,·,0.3,·,·,·,·
Cc1ccc(/C=C2\SC(N3CCCC3)=NC2=O)cc1,·,-0.9,·,·,·,4.6*
C=CCN1C[C@H](COC(=O)c2ccc(C)c(C)c2)Oc2cccc(F)c2S1(=O)=O,·,·,·,·,·,0.6
COCCNC(=S)N(C)[C@H]1C[C@H]2c3[nH]c4c(-c5ccccc5)cccc4c3CCN2C(=O)[C@H]1[C@H](C)O,·,·,·,·,·,-0.2
CC(=NNC(=S)Nc1cccc(Cl)c1)c1ccccn1,2.3,·,38.8*,15.8,14.7,1.5
COC(=O)c1cc(C(=O)OCC(=O)N2CCCCC2)cc([N+](=O)[O-])c1,-5.0,-1.8,3.7,-0.2,1.9,1.0
O=C(/C=C/Nc1ccccc1F)c1cccs1,-11.9,0.0,85.1*,-2.6,-4.7,1.1
COc1ccc(NC(=O)/C(C#N)=C/c2ncc([N+](=O)[O-])n2C)c(OC)c1,-0.3,-2.4,9.7,1.8,2.2,0.3
Cc1ccc(CSCC(=O)N2CCOCC2)cc1,-2.0,0.7,44.3*,0.6,-1.9,1.1
Nc1ccc(Oc2ccc([N+](=O)[O-])cc2[N+](=O)[O-])cc1,-12.0,-3.4,-1.4,3.1,6.5,0.8
